Assays:
Format in all cases: ADME, organism-based
[1] = species on record: Rattus norvegicus; test: Ratio of distribution of the [131I]-labeled compound at 5 min in rat lung over uptake in blood; settings: other tissue
In short: (§1)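 Male Sprague-Dawley rats (200–300 g, fed ad libitum), ether-anesthetized, got a tail-vein bolus of 0.2 mL saline containing 10–20 μCi 131I compound and were decapitated at the stated time. Organs were weighed and gamma-counted against a serially diluted external standard. Organ/blood ratio was calculated from % dose per gram of organ. Animal numbers per time point were 1–4.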

[2] = species on record: Rattus norvegicus; test: The distribution of the 131 I-labeled compound at 5 min was evaluated in rat liver as Percent of injected dose in the total organ; settings: in vivo
In short: (§2)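 Male Sprague-Dawley rats (200–300 g, free access to food and water), lightly ether-anesthetized and restrained, received a 0.2 mL saline tail-vein bolus of 10–20 μCi 131I-labeled compound. They were decapitated at the stated time, and organs were excised, weighed and gamma-counted. Percent injected dose was determined against a calibrated external standard made by serial dilution of the injectate. n = 1–4 rats.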

[3] = species on record: Rattus norvegicus; test: The distribution of the 131 I-labeled compound at 30 min was evaluated in rat brain as Percent of injected dose in the total organ; settings: in vivo, 0.5 h; in short: as §2
[4] = species on record: Rattus norvegicus; test: The distribution of the 131 I-labeled compound at 5 min was evaluated in rat brain as Percent of injected dose in the total organ; settings: in vivo; in short: as §2
[5] = species on record: Rattus norvegicus; test: The distribution of the 131 I-labeled compound at 30 min was evaluated in rat heart as Percent of injected dose per gram in the organ; settings: in vivo, 0.5 h; in short: as §2
[6] = species on record: Rattus norvegicus; test: The distribution of the 131 I-labeled compound at 5 min was evaluated in rat heart as Percent of injected dose per gram in the organ; settings: in vivo; in short: as §2
[7] = species on record: Rattus norvegicus; test: Ratio of distribution of the [131I]-labeled compound at 5 min in rat liver over uptake in blood; settings: other tissue; in short: as §1
[8] = species on record: Rattus norvegicus; test: The distribution of the 131 I-labeled compound at 30 min was evaluated in rat kidney as Percent of injected dose per gram in the organ; settings: in vivo, 0.5 h; in short: as §2
[9] = species on record: Rattus norvegicus; test: Ratio of distribution of the [131I]-labeled compound at 30 min in rat kidney over uptake in blood; settings: other tissue, 0.5 h; in short: as §1
[10] = species on record: Rattus norvegicus; test: The distribution of the 131 I-labeled compound at 30 min was evaluated in rat brain as Percent of injected dose per gram in the organ; settings: in vivo, 0.5 h; in short: as §2
[11] = species on record: Rattus norvegicus; test: Ratio of distribution of the [131I]-labeled compound at 30 min in rat heart over uptake in blood; settings: other tissue, 0.5 h; in short: as §1
[12] = species on record: Rattus norvegicus; test: Ratio of distribution of the [131I]-labeled compound at 5 min in rat heart over uptake in blood; settings: other tissue; in short: as §1
[13] = species on record: Rattus norvegicus; test: The distribution of the 131 I-labeled compound at 5 min was evaluated in rat kidney as Percent of injected dose in the total organ; settings: in vivo; in short: as §2
[14] = species on record: Rattus norvegicus; test: The distribution of the 131 I-labeled compound at 5 min was evaluated in rat kidney as Percent of injected dose per gram in the organ; settings: in vivo; in short: as §2
[15] = species on record: Rattus norvegicus; test: Ratio of distribution of the [131I]-labeled compound at 30 min in rat liver over uptake in blood; settings: other tissue, 0.5 h; in short: as §1
[16] = species on record: Rattus norvegicus; test: Ratio of distribution of the [131I]-labeled compound at 30 min in rat lung over uptake in blood; settings: other tissue, 0.5 h; in short: as §1
[17] = species on record: Rattus norvegicus; test: The distribution of the 131 I-labeled compound at 30 min was evaluated in rat blood as Percent of injected dose per gram in the organ; settings: in vivo, 0.5 h; in short: as §2
[18] = species on record: Rattus norvegicus; test: The distribution of the 131 I-labeled compound at 5 min was evaluated in rat liver as Percent of injected dose per gram in the organ; settings: in vivo; in short: as §2
[19] = species on record: Rattus norvegicus; test: The distribution of the 131 I-labeled compound at 5 min was evaluated in rat heart as Percent of injected dose in the total organ; settings: in vivo; in short: as §2
[20] = species on record: Rattus norvegicus; test: Ratio of distribution of the [131I]-labeled compound at 30 min in rat brain over uptake in blood; settings: 0.5 h; in short: as §1
[21] = species on record: Rattus norvegicus; test: The distribution of the 131 I-labeled compound at 30 min was evaluated in rat liver as Percent of injected dose in the total organ; settings: in vivo, 0.5 h; in short: as §2
[22] = species on record: Rattus norvegicus; test: The distribution of the 131 I-labeled compound at 5 min was evaluated in rat lung as Percent of injected dose per gram in the organ; settings: in vivo; in short: as §2
[23] = species on record: Rattus norvegicus; test: The distribution of the 131 I-labeled compound at 5 min was evaluated in rat blood as Percent of injected dose per gram in the organ; settings: in vivo; in short: as §2
[24] = species on record: Rattus norvegicus; test: The distribution of the 131 I-labeled compound at 30 min was evaluated in rat heart as Percent of injected dose in the total organ; settings: in vivo, 0.5 h; in short: as §2
[25] = species on record: Rattus norvegicus; test: Ratio of distribution of the [131I]-labeled compound at 5 min in rat brain over uptake in blood; in short: as §1
[26] = species on record: Rattus norvegicus; test: The distribution of the 131 I-labeled compound at 30 min was evaluated in rat kidney as Percent of injected dose in the total organ; settings: in vivo, 0.5 h; in short: as §2
[27] = species on record: Rattus norvegicus; test: The distribution of the 131 I-labeled compound at 5 min was evaluated in rat brain as Percent of injected dose per gram in the organ; settings: in vivo; in short: as §2
[28] = species on record: Rattus norvegicus; test: The distribution of the 131 I-labeled compound at 30 min was evaluated in rat liver as Percent of injected dose per gram in the organ; settings: in vivo, 0.5 h; in short: as §2
[29] = species on record: Rattus norvegicus; test: Ratio of distribution of the [131I]-labeled compound at 5 min in rat kidney over uptake in blood; settings: other tissue; in short: as §1
[30] = species on record: Rattus norvegicus; test: The distribution of the 131 I-labeled compound at 30 min was evaluated in rat lung as Percent of injected dose per gram in the organ; settings: in vivo, 0.5 h; in short: as §2

| SMILES | Ratio [1] | Dose [2] [%] | Dose [3] [%] | Dose [4] [%] | Dose [5] [%] | Dose [6] [%] | Ratio [7] | Dose [8] [%] | Ratio [9] | Dose [10] [%] | Ratio [11] | Ratio [12] | Dose [13] [%] | Dose [14] [%] | Ratio [15] | Ratio [16] | Dose [17] [%] | Dose [18] [%] | Dose [19] [%] | Ratio [20] | other results |
| --- | --- | --- | --- | --- | --- | --- | --- | --- | --- | --- | --- | --- | --- | --- | --- | --- | --- | --- | --- | --- | --- |
| COc1cc(CC(C)N(C)Cc2ccccc2)c(OC)cc1I (stereo not given) | 6.3 | 12 | 0.1 | 0.29 | 0.19 | 1.1 | 6.7 | 0.52 | 5.8 | 0.05 | 2.1 | 9.2 | 1.8 | 0.63 | 6.9 | 7.8 | 0.09 | 0.8 | 1.2 | 0.09 | Dose [21]: 7.6%; Dose [22]: 0.75%; Dose [23]: 0.12%; Dose [24]: 0.21%; Ratio [25]: 1.3; Dose [26]: 1.3%; Dose [27]: 0.15%; Dose [28]: 0.62%; Ratio [29]: 5.3; Dose [30]: 0.7% |
| COc1cc(CC(C)N)c(OC)cc1I (stereo not given) | 47 | 5.6 | 0.76 | 0.64 | 0.29 | 0.86 | 12 | 1.1 | 18 | 0.4 | 14 | 12 | 3.2 | 1.2 | 13 | 46 | 0.06 | 0.83 | 0.92 | 6.7 | Dose [21]: 10%; Dose [22]: 3.3%; Dose [23]: 0.07%; Dose [24]: 0.32%; Ratio [25]: 4.7; Dose [26]: 2.8%; Dose [27]: 0.34%; Dose [28]: 0.8%; Ratio [29]: 17; Dose [30]: 2.8% |
